Assay results published in ChEMBL document CHEMBL4665639, “N-Benzylanilines as Fatty Acid Synthesis Inhibitors against Biofilm-related Methicillin-resistant Staphylococcus aureus” (ACS Med Chem Lett, 2019).
Converted amounts (≈) assume the structure as drawn. The source made the active and inactive calls. The calls are words filed in the database; no cut-off is given here.

Legend:
Staphylococcus aureus [1] = assay: Antibiofilm activity against methicillin-resistant Staphylococcus aureus ATCC 43300 assessed as reduction in biofilm biomass at 0.5 to 4 mg/L after 24 hrs by MTT assay; type: functional, organism-based; conditions: dose mg/L 0.5-4, time 24.0 hrs
Method in brief: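 Biofilm growth of MRSA ATCC 43300 measured in the presence of compound in cultivation plates, with a DMSO control. Significance of control vs treated is given at p < 0.05, 0.01 and 0.001.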

Staphylococcus aureus [2] = assay: Antibacterial activity against Staphylococcus aureus assessed as bacterial growth inhibition after 24 hrs by CLSI protocol based broth microdilution assay; type: functional
Pseudomonas aeruginosa = assay: Antibacterial activity against Pseudomonas aeruginosa assessed as bacterial growth inhibition after 24 hrs by CLSI protocol based broth microdilution assay; type: functional
Enterococcus faecium = assay: Antibacterial activity against Enterococcus faecium assessed as bacterial growth inhibition after 24 hrs by CLSI protocol based broth microdilution assay; type: functional
Escherichia coli = assay: Antibacterial activity against Escherichia coli assessed as bacterial growth inhibition after 24 hrs by CLSI protocol based broth microdilution assay; type: functional
Candida albicans = assay: Antifungal activity against Candida albicans assessed as fungal growth inhibition after 24 hrs by CLSI protocol based broth microdilution assay; type: functional
Staphylococcus aureus [3] = assay: Inhibition of Staphylococcus aureus ATCC 6538 fabI expressed in Escherichia coli BL21 (DE3) assessed as oxidation of NADPH to NADP+ using trans-2-octenoyl CoA as substrate incubated for 2 hrs in presence of NADPH by spectrophotometric analysis
Candida tropicalis = assay: Antifungal activity against Candida tropicalis assessed as fungal growth inhibition after 24 hrs by CLSI protocol based broth microdilution assay; type: functional
Bacillus cereus = assay: Antibacterial activity against Bacillus cereus assessed as bacterial growth inhibition after 24 hrs by CLSI protocol based broth microdilution assay; type: functional
Staphylococcus aureus [4] = assay: Antibacterial activity against methicillin-resistant Staphylococcus aureus assessed as bacterial growth inhibition after 24 hrs by CLSI protocol based broth microdilution assay; type: functional

SMILES	Activity (Staphylococcus aureus [1])	MIC (Staphylococcus aureus [2]) [µg/mL]	MIC (Pseudomonas aeruginosa) [µg/mL]	MIC (Enterococcus faecium) [µg/mL]	MIC (Escherichia coli) [µg/mL]	MIC (Candida albicans) [µg/mL]	inhibition (Staphylococcus aureus [3])	MIC (Candida tropicalis) [µg/mL]	MIC (Bacillus cereus) [µg/mL]	MIC (Staphylococcus aureus [4]) [µg/mL]	Activity (Staphylococcus aureus [2])	Activity (Staphylococcus aureus [4])
Oc1c(Br)cc(Br)cc1CNc1cccc(C(F)(F)F)c1	Active	≤ 2	≥ 64	≤ 2	≥ 64	≥ 64	Active	≥ 64	≤ 2	–	–	–
Oc1c(Br)cc(Br)cc1CNc1cc(C(F)(F)F)ccc1Cl	Active	1 (≈ 2.18 µM)	≥ 64	≤ 2	≥ 64	≥ 64	Active	≥ 64	≤ 2	1 (≈ 2.18 µM)	–	–
Oc1c(Cl)cc(Cl)cc1/C=N\c1cc(C(F)(F)F)ccc1Cl	–	–	≥ 64	–	≥ 64	≥ 64	–	≥ 64	–	–	–	–
Oc1c(Br)cc(Cl)cc1/C=N\c1cc(C(F)(F)F)ccc1Cl	–	–	≥ 64	–	≥ 64	≥ 64	–	≥ 64	–	–	–	–
Oc1c(Cl)cc(Cl)cc1CNc1cc(C(F)(F)F)ccc1Cl	Active	≤ 2	≥ 64	≤ 2	≥ 64	≥ 64	Active	≥ 64	≤ 2	–	–	–
Oc1ccc(Br)cc1/C=N\c1cc(C(F)(F)F)ccc1Cl	–	–	≥ 64	–	≥ 64	≥ 64	–	≥ 64	–	–	–	–
Oc1c(Br)cc(Br)cc1CNc1cc(C(F)(F)F)ccc1F	–	4 (≈ 9.03 µM)	≥ 64	–	≥ 64	≥ 64	–	≥ 64	–	4 (≈ 9.03 µM)	–	–
Oc1c(Br)cc(Br)cc1/C=N\c1cccc(C(F)(F)F)c1	–	–	≥ 64	–	≥ 64	≥ 64	–	≥ 64	–	–	inactive	inactive
Oc1ccc(Cl)cc1CNc1cc(C(F)(F)F)ccc1Cl	Active	1 (≈ 2.97 µM)	≥ 64	≤ 2	≥ 64	≥ 64	Active	≥ 64	≤ 2	1 (≈ 2.97 µM)	–	–
Oc1c(Br)cc(Cl)cc1CNCCc1ccc(Br)cc1	–	–	≥ 64	–	≥ 64	≥ 64	–	≥ 64	–	–	–	–
Oc1ccc(Br)cc1/C=N\c1cccc(OC(F)(F)F)c1	–	–	≥ 64	–	≥ 64	≥ 64	–	≥ 64	–	–	–	–
Oc1ccc(Br)cc1CNc1cc(C(F)(F)F)ccc1F	–	16 (≈ 43.9 µM)	≥ 64	–	≥ 64	≥ 64	–	≥ 64	–	16 (≈ 43.9 µM)	–	–
Oc1ccc(NCc2cc(Br)cc(Br)c2O)cc1	–	–	≥ 64	–	≥ 64	≥ 64	–	≥ 64	–	–	–	–
Oc1ccc(Br)cc1CNc1cccc(OC(F)(F)F)c1	–	–	≥ 64	–	≥ 64	≥ 64	–	≥ 64	–	–	–	–
Oc1ccc(Cl)cc1CNc1cc(C(F)(F)F)ccc1F	–	4 (≈ 12.5 µM)	≥ 64	–	≥ 64	≥ 64	–	≥ 64	–	32 (≈ 100 µM)	–	–
Oc1c(Br)cc(Cl)cc1CNc1cccc(C(F)(F)F)c1	Active	≤ 2	≥ 64	≤ 2	≥ 64	≥ 64	Active	≥ 64	≤ 2	–	–	–
Oc1ccc(Br)cc1/C=N\c1cc(C(F)(F)F)ccc1F	–	–	≥ 64	–	≥ 64	≥ 64	–	≥ 64	–	–	–	–
Oc1ccc(/N=C\c2cc(Br)cc(Br)c2O)cc1	–	–	≥ 64	–	≥ 64	≥ 64	–	≥ 64	–	–	inactive	inactive

SMILES	Activity (Staphylococcus aureus [1])	MIC (Staphylococcus aureus [2]) [µg/mL]	MIC (Pseudomonas aeruginosa) [µg/mL]	MIC (Enterococcus faecium) [µg/mL]	MIC (Escherichia coli) [µg/mL]	MIC (Candida albicans) [µg/mL]	inhibition (Staphylococcus aureus [3])	MIC (Candida tropicalis) [µg/mL]	MIC (Bacillus cereus) [µg/mL]	MIC (Staphylococcus aureus [4]) [µg/mL]	Activity (Staphylococcus aureus [2])	Activity (Staphylococcus aureus [4])
Oc1cccc(NCc2cc(Cl)cc(Br)c2O)c1	–	–	≥ 64	–	≥ 64	≥ 64	–	≥ 64	–	–	–	–
C[C@@H]1[C@H](O)[C@@H](C)/C=C/C=C/C=C/C=C/C=C/C=C/C=C/[C@H](O[C@@H]2O[C@H](C)[C@@H](O)[C@H](N)[C@@H]2O)C[C@@H]2O[C@](O)(C[C@@H](O)C[C@@H](O)[C@H](O)CC[C@@H](O)C[C@@H](O)CC(=O)O[C@H]1C)C[C@H](O)[C@H]2C(=O)O [AMPHOTERICIN B]	–	–	≥ 64	–	≥ 64	≥ 64	–	≥ 64	–	–	–	–
Oc1c(Br)cc(Cl)cc1/C=N\CCc1ccc(Br)cc1	–	–	≥ 64	–	≥ 64	≥ 64	–	≥ 64	–	–	–	–
Oc1c(Br)cc(Br)cc1/C=N\c1cc(C(F)(F)F)ccc1Cl	–	–	≥ 64	–	≥ 64	≥ 64	–	≥ 64	–	–	inactive	inactive
Oc1c(Br)cc(Cl)cc1/C=N\CCc1ccc(F)cc1	–	–	≥ 64	–	≥ 64	≥ 64	–	≥ 64	–	–	–	–
Oc1c(Br)cc(Cl)cc1CNCCc1ccc(F)cc1	–	–	≥ 64	–	≥ 64	≥ 64	–	≥ 64	–	–	–	–
Oc1cccc(/N=C\c2cc(Cl)cc(Br)c2O)c1	–	–	≥ 64	–	≥ 64	≥ 64	–	≥ 64	–	–	–	–
Oc1cc(Cl)ccc1Oc1ccc(Cl)cc1Cl [TRICLOSAN]	–	–	≥ 64	–	≥ 64	≥ 64	–	≥ 64	–	–	–	–
CN(C)[C@@H]1C(O)=C(C(N)=O)C(=O)[C@@]2(O)C(O)=C3C(=O)c4c(O)cccc4[C@@](C)(O)[C@H]3C[C@@H]12 [TETRACYCLINE]	–	–	≥ 64	–	≥ 64	≥ 64	–	≥ 64	–	–	–	–
CC1COc2c(N3CCN(C)CC3)c(F)cc3c(=O)c(C(=O)O)cn1c23 (configuration not stated) [OFLOXACIN]	–	–	≥ 64	–	≥ 64	≥ 64	–	≥ 64	–	–	–	–
Oc1ccc(Cl)cc1/C=N\c1cc(C(F)(F)F)ccc1Cl	–	–	≥ 64	–	≥ 64	≥ 64	–	≥ 64	–	–	–	–
Oc1ccc(Cl)cc1CNc1ccc(OC(F)(F)F)cc1	–	–	≥ 64	–	≥ 64	≥ 64	–	≥ 64	–	–	–	–
Oc1ccc(Br)cc1CNc1cc(C(F)(F)F)ccc1Cl	Active	2 (≈ 5.25 µM)	≥ 64	≤ 2	≥ 64	≥ 64	Active	≥ 64	≤ 2	1 (≈ 2.63 µM)	–	–
Oc1ccc(Cl)cc1/C=N\c1cc(C(F)(F)F)ccc1F	–	–	≥ 64	–	≥ 64	≥ 64	–	≥ 64	–	–	–	–
Oc1ccc(Cl)cc1/C=N\c1ccc(OC(F)(F)F)cc1	–	–	≥ 64	–	≥ 64	≥ 64	–	≥ 64	–	–	–	–
Oc1c(Br)cc(Br)cc1/C=N\c1cc(C(F)(F)F)ccc1F	–	–	≥ 64	–	≥ 64	≥ 64	–	≥ 64	–	–	inactive	inactive
Oc1c(Br)cc(Cl)cc1/C=N\c1cccc(C(F)(F)F)c1	–	–	≥ 64	–	≥ 64	≥ 64	–	≥ 64	–	–	–	–
